Data taken from ChEMBL document CHEMBL3784976 (J Med Chem, 2016).
Active and inactive are the calls of the source. No cut-off for these calls is given here.

What was measured:
[1] = molecular target: Beta-1 adrenergic receptor (Homo sapiens) (UniProt P08588); assay: Displacement of (-)-[3H]CGP-12177 from human recombinant adrenergic beta1 receptor expressed in HEK293 cells assessed as remaining radioligand binding at 10 uM after 60 mins by scintillation counting method relative to control; assay type: cell-based
[2] = molecular target: Alpha-1A adrenergic receptor (Homo sapiens) (UniProt P35348); assay: Displacement of [3H]prazosin from human recombinant adrenergic alpha1A expressed in CHO cells assessed as remaining radioligand binding at 10 uM after 60 mins by scintillation counting method relative to control; assay type: cell-based
[3] = molecular target: C-X-C chemokine receptor type 2 (Homo sapiens) (UniProt P25025); assay: Displacement of [125I]IL-8 from human recombinant CXCR2 expressed in HEK293 cells assessed as remaining radioligand binding at 10 uM after 60 mins by scintillation counting method relative to control; assay type: cell-based
Rattus norvegicus [4] = species: Rattus norvegicus; assay: Displacement of [3H]PK-11195 from benzodiazepine receptor in rat heart assessed as remaining radioligand binding at 10 uM after 15 mins by scintillation counting method relative to control
[5] = molecular target: T1, Transient receptor potential cation channel subfamily A member 1 (Rattus norvegicus, UniProt Q6RI86); assay: Antagonist activity at rat TRPA1 expressed in tetracycline-inducible T-REx expression system transfected CHO cells assessed as inhibition of AITC-induced Ca2+ influx preincubated for 2 mins followed by AITC addition measured for 2 mins by Fluo-4 dye based FLIPR assay; assay type: cell-based
[6] = Apparent intrinsic clearance in human liver microsomes; assay type: ADME; conditions: read-out: CLH(app)
[7] = molecular target: Sodium-dependent dopamine transporter (Homo sapiens) (UniProt Q01959); assay: Displacement of [3H]BTCP from human recombinant dopamine transporter expressed in CHO cells assessed as remaining radioligand binding at 10 uM after 120 mins by scintillation counting method relative to control; assay type: cell-based
[8] = molecular target: 5-hydroxytryptamine receptor 1B (Rattus norvegicus) (UniProt P28564); assay: Displacement of [125I]CYP from 5HT1B receptor in rat cerebral cortex assessed as remaining radioligand binding at 10 uM after 120 mins by scintillation counting method relative to control; assay type: tissue-based
[9] = molecular target: Melanocortin receptor 4 (Homo sapiens) (UniProt P32245); assay: Displacement of [125I]NDP-a-MSH from human recombinant MC4 receptor expressed in CHO cells assessed as remaining radioligand binding at 10 uM after 120 mins by scintillation counting method relative to control; assay type: cell-based
Rattus norvegicus [10] = species: Rattus norvegicus; assay: Displacement of [3H]diltiazem from L-type calcium channel diltiazem binding site in rat cerebral cortex assessed as remaining radioligand binding at 10 uM after 120 mins by scintillation counting method relative to control; assay type: tissue-based
[11] = molecular target: Cannabinoid receptor 1 (Homo sapiens) (UniProt P21554); assay: Displacement of [3H]CP-55940 from human recombinant CB1 receptor expressed in CHO cells assessed as remaining radioligand binding at 10 uM after 120 mins by scintillation counting method relative to control; assay type: cell-based
[12] = molecular target: Somatostatin receptor type 4 (Homo sapiens) (UniProt P31391); assay: Displacement of [125I]Tyr11-somatostatin-14 from human recombinant SST4 receptor expressed in CHO cells assessed as remaining radioligand binding at 10 uM after 120 mins by scintillation counting method relative to control; assay type: cell-based
[13] = molecular target: T2, Transient receptor potential cation channel subfamily A member 1 (Homo sapiens, UniProt O75762); assay: Antagonist activity at human TRPA1 expressed in tetracycline-inducible T-REx expression system transfected CHO cells assessed as inhibition of AITC-induced 45Ca2+ uptake preincubated for 1 min followed by AITC addition measured after 12 mins; assay type: cell-based
[14] = molecular target: T1, Transient receptor potential cation channel subfamily A member 1; assay: Agonist activity at rat TRPA1 expressed in tetracycline-inducible T-REx expression system transfected CHO cells by 45Ca2+ uptake assay; assay type: cell-based
[15] = molecular target: T2, Transient receptor potential cation channel subfamily A member 1; assay: Agonist activity at human TRPA1 expressed in tetracycline-inducible T-REx expression system transfected CHO cells by 45Ca2+ uptake assay; assay type: cell-based
[16] = Tmax in rat at 30 mg/kg, po; assay type: ADME, organism-based; conditions: in vivo
Outline: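 Rats dosed orally at 30 mg/kg, or 10 mg/kg for one analogue, in 1% Tween 80/2% HPMC/97% water with methanesulfonic acid, pH 2.2.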

[17] = Ratio of fCmax in rat at 30 mg/kg, po to IC50 for rat TRPA1 expressed in tetracycline-inducible T-REx expression system transfected CHO cells by 45Ca2+ uptake assay
[18] = molecular target: Transient receptor potential cation channel subfamily V member 1 (Homo sapiens, UniProt Q8NER1); assay: Antagonist activity at human TRPV1 expressed in CHO cells assessed as inhibition of capsaicin-induced Ca2+ influx up to 10 uM preincubated for 2.5 mins followed by capsaicin addition measured for 1 min by luminescence assay; assay type: cell-based
[19] = molecular target: Transient receptor potential cation channel subfamily V member 1 (Rattus norvegicus) (UniProt O35433); assay: Antagonist activity at rat TRPV1 assessed as inhibition of capsaicin-induced Ca2+ influx up to 10 uM preincubated for 2.5 mins followed by capsaicin addition measured for 1 min by luminescence assay
Rattus norvegicus [20] = species: Rattus norvegicus; assay: Antagonist activity at rat TRPV3 assessed as inhibition of 2-APB-induced Ca2+ influx up to 10 uM preincubated for 2.5 mins followed by 2-APB addition measured for 1 min by luminescence assay
[21] = molecular target: Sodium channel protein type 9 subunit alpha (Mus musculus) (UniProt Q62205); assay: Inhibition of Nav1.7 in mouse DRG neurons at 10 uM relative to control
[22] = Ratio of unbound plasma concentration in Harlan Sprague-Dawley rat model of AITC-induced flinching at 30 mg/kg, po to IC50 for rat TRPA1 expressed in tetracycline-inducible T-REx expression system transfected CHO cells by 45Ca2+ uptake assay; assay type: ADME, organism-based; conditions: in vivo
Outline: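 Rats dosed orally at 1, 3, 10 or 30 mg/kg in 2% HPMC/1% Tween-80 vehicle. After 1 h, unbound plasma concentration measured (n = 8 per dose), intraplantar AITC (0.1%) given and flinching scored over the first minute. Unbound concentration divided by in vitro rat TRPA1 45Ca2+ IC50.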

Rattus norvegicus [23] = assay: In vivo inhibition of TRPA1 in Harlan Sprague-Dawley rat model of AITC-induced flinching assessed as unbound plasma concentration based IC50; assay type: functional, organism-based
Outline: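 Rats were given vehicle (2% HPMC/1% Tween-80) or compound orally at 1, 3, 10 or 30 mg/kg. After 1 h, 0.1% AITC was injected into one left ventral hind paw, and nocifensive flinching was recorded over the first minute. Unbound plasma concentration was measured at 1 h, n = 8 per dose. In vivo IC50/IC90 came from the exposure–response relationship across individual animals.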

Rattus norvegicus [24] = assay: Binding affinity to TRPA1 in Harlan Sprague-Dawley rat model of AITC-induced flinching at 30 mg/kg, po in presence of AITC; assay type: functional, organism-based
[25] = molecular target: 5-hydroxytryptamine receptor 2B (Homo sapiens) (UniProt P41595); assay: Displacement of [3H]mesulergine from human recombinant 5HT2B receptor expressed in CHO cells assessed as remaining radioligand binding at 10 uM after 60 mins by scintillation counting method relative to control; assay type: cell-based
[26] = molecular target: 5-hydroxytryptamine receptor 5A (Homo sapiens) (UniProt P47898); assay: Displacement of [3H]LSD from human recombinant 5HT5A receptor expressed in HEK293 cells assessed as remaining radioligand binding at 10 uM after 120 mins by scintillation counting method relative to control; assay type: cell-based

T1 sequence (Q6RI86 whole entry): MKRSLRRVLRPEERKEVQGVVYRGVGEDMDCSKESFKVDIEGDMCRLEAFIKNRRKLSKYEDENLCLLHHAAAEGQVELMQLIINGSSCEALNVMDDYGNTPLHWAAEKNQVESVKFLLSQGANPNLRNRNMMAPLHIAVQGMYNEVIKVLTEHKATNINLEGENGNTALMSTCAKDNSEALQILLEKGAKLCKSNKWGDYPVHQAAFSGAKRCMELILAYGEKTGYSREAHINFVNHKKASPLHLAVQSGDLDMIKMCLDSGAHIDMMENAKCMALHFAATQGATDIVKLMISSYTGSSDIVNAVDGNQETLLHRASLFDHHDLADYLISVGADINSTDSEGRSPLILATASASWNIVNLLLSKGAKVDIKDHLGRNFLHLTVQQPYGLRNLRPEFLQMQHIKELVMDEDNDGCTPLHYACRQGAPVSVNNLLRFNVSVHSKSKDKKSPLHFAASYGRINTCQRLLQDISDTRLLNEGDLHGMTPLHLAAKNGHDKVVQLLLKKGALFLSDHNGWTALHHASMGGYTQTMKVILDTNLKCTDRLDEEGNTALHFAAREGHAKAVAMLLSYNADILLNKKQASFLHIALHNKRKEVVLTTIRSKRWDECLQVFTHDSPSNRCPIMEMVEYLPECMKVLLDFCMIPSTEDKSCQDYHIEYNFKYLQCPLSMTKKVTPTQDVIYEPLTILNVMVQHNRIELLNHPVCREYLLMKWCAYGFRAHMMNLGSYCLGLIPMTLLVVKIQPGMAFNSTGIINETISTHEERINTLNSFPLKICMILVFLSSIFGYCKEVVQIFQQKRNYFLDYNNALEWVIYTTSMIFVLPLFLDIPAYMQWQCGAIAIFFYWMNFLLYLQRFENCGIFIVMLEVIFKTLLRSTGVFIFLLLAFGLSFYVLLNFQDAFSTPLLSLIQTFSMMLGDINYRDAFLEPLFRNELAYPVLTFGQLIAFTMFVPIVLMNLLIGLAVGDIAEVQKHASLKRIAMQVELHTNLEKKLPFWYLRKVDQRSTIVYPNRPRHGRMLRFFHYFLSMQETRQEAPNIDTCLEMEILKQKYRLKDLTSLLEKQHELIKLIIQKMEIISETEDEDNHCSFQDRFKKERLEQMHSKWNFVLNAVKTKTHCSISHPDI
T2 sequence (O75762 whole entry): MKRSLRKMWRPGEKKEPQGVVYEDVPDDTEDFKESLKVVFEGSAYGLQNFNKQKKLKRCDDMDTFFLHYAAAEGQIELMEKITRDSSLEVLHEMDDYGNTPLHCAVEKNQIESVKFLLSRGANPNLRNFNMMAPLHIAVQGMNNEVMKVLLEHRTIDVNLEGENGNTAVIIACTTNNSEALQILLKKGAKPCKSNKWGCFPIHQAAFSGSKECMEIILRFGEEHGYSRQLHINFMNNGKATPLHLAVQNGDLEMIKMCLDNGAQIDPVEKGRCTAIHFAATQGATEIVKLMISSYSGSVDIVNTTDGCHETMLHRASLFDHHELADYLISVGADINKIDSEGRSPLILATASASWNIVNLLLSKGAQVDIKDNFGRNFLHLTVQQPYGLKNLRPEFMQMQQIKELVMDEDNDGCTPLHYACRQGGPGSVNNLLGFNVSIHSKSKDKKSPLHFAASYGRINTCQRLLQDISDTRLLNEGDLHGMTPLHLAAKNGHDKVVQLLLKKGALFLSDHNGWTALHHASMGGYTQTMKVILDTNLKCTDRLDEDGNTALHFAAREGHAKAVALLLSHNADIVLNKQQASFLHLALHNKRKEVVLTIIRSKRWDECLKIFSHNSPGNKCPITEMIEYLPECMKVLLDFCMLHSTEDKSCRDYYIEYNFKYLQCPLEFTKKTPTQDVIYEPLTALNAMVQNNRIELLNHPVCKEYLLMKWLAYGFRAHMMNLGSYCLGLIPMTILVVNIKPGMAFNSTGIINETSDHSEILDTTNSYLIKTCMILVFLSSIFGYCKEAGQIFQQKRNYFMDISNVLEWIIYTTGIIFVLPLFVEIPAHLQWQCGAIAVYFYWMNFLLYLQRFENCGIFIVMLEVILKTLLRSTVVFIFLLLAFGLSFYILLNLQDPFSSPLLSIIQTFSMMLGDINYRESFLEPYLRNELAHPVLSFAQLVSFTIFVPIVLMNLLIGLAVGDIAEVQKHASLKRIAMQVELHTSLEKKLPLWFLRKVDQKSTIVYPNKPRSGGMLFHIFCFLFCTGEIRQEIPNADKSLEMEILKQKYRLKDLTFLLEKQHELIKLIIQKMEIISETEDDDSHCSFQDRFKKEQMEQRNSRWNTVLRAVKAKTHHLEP
Cannabinoid receptor 1 (Homo sapiens), sequence (P21554 whole entry): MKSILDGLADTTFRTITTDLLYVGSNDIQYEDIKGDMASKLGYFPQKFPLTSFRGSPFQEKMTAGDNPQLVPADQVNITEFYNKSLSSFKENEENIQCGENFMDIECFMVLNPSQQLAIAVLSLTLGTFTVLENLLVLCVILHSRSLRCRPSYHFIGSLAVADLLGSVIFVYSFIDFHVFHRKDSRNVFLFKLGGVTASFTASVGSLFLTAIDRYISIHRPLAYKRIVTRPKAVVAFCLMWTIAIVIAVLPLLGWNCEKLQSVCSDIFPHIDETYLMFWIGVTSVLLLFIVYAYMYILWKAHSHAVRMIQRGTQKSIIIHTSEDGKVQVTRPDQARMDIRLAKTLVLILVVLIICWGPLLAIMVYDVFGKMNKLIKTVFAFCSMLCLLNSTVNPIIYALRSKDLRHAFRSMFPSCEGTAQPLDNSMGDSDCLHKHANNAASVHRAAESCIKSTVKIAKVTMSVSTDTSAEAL
Transient receptor potential cation channel subfamily V member 1, sequence (Q8NER1 whole entry): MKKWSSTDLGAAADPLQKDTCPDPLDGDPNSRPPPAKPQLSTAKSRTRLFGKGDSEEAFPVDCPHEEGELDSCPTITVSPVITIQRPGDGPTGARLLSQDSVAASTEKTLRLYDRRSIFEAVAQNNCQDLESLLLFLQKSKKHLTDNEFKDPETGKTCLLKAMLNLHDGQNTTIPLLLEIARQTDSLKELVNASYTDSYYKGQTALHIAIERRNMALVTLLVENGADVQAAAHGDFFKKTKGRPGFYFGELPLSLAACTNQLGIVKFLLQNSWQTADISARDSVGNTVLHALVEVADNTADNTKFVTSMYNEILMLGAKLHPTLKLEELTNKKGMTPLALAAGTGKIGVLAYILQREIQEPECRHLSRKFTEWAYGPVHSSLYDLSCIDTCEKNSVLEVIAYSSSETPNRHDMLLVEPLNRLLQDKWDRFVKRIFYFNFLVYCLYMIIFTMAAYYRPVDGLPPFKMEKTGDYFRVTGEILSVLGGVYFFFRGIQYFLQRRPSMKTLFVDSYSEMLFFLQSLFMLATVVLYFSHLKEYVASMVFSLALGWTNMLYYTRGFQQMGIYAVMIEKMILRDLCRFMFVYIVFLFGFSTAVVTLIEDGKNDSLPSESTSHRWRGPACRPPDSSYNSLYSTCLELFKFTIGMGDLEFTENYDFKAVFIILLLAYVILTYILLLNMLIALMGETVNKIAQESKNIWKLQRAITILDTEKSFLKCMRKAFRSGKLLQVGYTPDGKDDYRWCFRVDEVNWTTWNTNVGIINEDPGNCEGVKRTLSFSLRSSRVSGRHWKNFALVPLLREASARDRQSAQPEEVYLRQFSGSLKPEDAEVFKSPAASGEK
Sodium-dependent dopamine transporter (Homo sapiens), sequence (Q01959 whole entry): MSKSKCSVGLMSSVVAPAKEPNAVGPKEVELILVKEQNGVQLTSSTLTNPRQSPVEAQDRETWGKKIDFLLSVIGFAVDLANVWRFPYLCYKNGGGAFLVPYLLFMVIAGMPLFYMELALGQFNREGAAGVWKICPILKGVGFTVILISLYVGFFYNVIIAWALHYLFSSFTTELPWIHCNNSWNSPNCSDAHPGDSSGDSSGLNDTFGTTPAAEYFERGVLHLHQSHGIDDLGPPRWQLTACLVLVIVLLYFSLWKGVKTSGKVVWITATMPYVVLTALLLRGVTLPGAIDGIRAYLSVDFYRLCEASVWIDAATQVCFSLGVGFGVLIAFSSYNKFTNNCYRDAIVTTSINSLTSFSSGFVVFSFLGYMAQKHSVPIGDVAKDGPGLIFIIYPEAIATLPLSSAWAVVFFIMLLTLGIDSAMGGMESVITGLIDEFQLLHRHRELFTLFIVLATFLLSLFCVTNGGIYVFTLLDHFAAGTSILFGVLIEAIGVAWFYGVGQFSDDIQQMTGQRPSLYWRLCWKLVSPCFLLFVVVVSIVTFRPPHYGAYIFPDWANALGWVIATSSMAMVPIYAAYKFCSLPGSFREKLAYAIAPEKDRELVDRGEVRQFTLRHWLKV
Transient receptor potential cation channel subfamily V member 1 (Rattus norvegicus), sequence (O35433 whole entry): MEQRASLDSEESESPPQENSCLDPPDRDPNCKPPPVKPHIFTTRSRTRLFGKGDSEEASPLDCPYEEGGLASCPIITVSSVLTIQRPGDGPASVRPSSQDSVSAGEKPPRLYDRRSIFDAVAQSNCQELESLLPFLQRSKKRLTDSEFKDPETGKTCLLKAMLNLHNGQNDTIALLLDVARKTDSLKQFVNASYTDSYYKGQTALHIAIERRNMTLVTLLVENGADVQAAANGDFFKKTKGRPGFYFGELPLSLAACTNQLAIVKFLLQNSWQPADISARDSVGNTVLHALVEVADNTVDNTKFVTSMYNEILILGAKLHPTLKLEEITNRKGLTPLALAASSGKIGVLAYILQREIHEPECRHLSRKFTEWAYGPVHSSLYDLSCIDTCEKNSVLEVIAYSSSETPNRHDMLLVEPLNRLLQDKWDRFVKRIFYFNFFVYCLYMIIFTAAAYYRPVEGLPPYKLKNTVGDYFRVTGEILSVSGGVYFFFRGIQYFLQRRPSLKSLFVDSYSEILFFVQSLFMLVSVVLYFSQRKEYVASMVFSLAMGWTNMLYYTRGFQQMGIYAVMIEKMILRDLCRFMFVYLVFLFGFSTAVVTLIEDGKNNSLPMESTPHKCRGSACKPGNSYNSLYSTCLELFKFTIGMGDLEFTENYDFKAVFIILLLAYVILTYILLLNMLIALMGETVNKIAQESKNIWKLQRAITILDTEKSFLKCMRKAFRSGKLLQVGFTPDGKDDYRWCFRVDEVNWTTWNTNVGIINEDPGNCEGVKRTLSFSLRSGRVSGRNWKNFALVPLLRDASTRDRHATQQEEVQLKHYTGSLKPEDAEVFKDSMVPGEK

Activity [1]: > 77%
Activity [2]: > 77%
Activity [3]: > 77%
Activity (Rattus norvegicus [4]): > 77%
IC50 [5]: 20 nM
microsomal CLint [6]: < 14 µL/min/mg
Activity [7]: > 77%
Activity [8]: > 77%
Activity [9]: > 77%
Activity (Rattus norvegicus [10]): > 77%
Activity [11]: > 77%
Activity [12]: > 77%
IC50 [13]: 131 nM
EC50 [14]: > 40000 nM
EC50 [15]: > 40000 nM
Tmax [16]: 48 min
inhibition [18]: inactive
inhibition [19]: inactive
inhibition (Rattus norvegicus [20]): inactive
inhibition [21]: 10%
Ratio [22]: 30.3
IC50 (Rattus norvegicus [23]): 350 nM
Activity [25]: > 77%
Activity [26]: > 77%
SMILES: Cn1cnc2ncn(Cc3nc(CCc4ccc(Cl)cc4)no3)c(=O)c21
Ratio [17]: 31
Activity (Rattus norvegicus [24]): Active
